pIC50: −log10 of the molar value.
Key:
Leishmania donovani [1] = experiment: Inhibitory concentration against Leishmania donovani axenic amastigotes was determined in vitro; assay type: functional, organism-based
Leishmania donovani [2] = experiment: Inhibition percentage of Leishmanial tubulin assembly at a concentration of 10 uM.
Method in brief: (§1)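 Leishmanial tubulin turbidity assay. Compounds added in 50% DMSO. Assembly started on ice by adding cold GTP in 25% DMSO. Turbidity followed at 351 nm while warming to 30 °C. Single-concentration tests run at 10 µM.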

PC-3 = experiment: In vitro cytotoxicity against mouse PC3 prostate cancer cell line.; assay type: functional, cell-based; conditions: Homo sapiens
Tubulin (Sus scrofa) = Tubulin (Sus scrofa) (UniProt P02554+P02550); experiment: Inhibition of porcine brain tubulin assembly at 40 uM
Method in brief: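 Porcine brain tubulin purified by DEAE-Sepharose and a warm assembly cycle. Compound at 40 µM added in 100% DMSO. Assembly started on ice with cold GTP in water. Turbidity read at 351 nm while warming to 37 °C. Percent inhibition determined.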

J774 = experiment: In vitro cytotoxicity against mouse J774 macrophages.; assay type: functional, cell-based
Trypanosoma brucei = experiment: microbe, parasite or virus in culture; assay type: functional, organism-based
[3] = Tested for toxicity against mice by intraperitoneal administration; No signs of toxicity; conditions: mouse, in vivo, ip
Mus musculus [4] = experiment: Tested against Trypanosoma brucei strain ST1B 795 in mice as cured to tested at 20 mg/kg/day administered intraperitoneally; 0/4; assay type: functional; conditions: route intraperitoneal
Mus musculus [5] = experiment: Average survival time for mice infected with Trypanosoma brucei ST1B 795 when treated with 20 mg/kg administered intraperitoneally; assay type: functional; conditions: route intraperitoneal
Method in brief: (§2)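 Female NMRI mice (20-25 g) were infected ip with 10⁴ T. b. brucei STIB 795 bloodstream forms and randomly assigned to groups of four. Starting 4 days after infection, 20 mg/kg was given ip for 4 consecutive days. Vehicle was DMSO diluted with water, with final DMSO below 10%. Day of death was recorded for each mouse.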

[6] = Inhibition of Leishmanial tubulin assembly; set-up: species or system Leishmania donovani; method in brief: as §1
Mus musculus [7] = experiment: Average survival time for mice infected with Trypanosoma brucei ST1B 795 when treated with 20 mg/kg administered i.p.; assay type: functional; conditions: route intraperitoneal; method in brief: as §2
[8] = tested on: Tubulin (Leishmania donovani); experiment: Inhibition percentage of Leishmanial tubulin assembly at a concentration of 10 uM

Tubulin (Sus scrofa), sequence (P02550 whole entry, looked up): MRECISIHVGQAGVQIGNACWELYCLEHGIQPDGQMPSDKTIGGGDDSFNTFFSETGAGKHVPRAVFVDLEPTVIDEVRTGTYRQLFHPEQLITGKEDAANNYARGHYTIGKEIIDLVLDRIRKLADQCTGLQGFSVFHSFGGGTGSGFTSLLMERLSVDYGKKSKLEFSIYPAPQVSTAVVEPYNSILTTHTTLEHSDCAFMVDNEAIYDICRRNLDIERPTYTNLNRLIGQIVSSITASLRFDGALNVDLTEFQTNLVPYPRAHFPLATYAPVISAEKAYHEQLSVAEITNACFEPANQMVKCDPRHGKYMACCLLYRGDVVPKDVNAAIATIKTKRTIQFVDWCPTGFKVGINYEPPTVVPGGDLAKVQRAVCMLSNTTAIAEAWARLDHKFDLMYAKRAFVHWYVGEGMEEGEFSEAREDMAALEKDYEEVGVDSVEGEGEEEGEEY
Tubulin (Sus scrofa), sequence (P02554 whole entry, looked up): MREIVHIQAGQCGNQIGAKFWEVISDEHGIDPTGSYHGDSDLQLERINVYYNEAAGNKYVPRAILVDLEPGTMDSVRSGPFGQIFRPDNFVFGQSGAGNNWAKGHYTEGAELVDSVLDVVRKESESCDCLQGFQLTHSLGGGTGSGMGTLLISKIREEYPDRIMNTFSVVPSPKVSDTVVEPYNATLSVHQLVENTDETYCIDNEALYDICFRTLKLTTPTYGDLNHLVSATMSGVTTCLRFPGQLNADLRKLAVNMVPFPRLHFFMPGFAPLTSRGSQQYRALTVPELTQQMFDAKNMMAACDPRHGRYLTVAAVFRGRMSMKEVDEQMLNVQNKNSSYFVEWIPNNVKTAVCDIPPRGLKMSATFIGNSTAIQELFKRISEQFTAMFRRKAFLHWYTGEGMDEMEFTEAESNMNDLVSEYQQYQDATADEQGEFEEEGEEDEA

SMILES | pIC50 (Leishmania donovani [1]) | inhibition (Leishmania donovani [2]) [%] | pIC50 (PC-3) | inhibition (Tubulin (Sus scrofa)) [%] | pIC50 (J774) | pIC50 (Trypanosoma brucei) | also measured
CCN(CC)c1c([N+](=O)[O-])cc(S(=O)(=O)Nc2ccccc2)cc1[N+](=O)[O-] | 4.96 | < 20 | 4.25 | < 20 | 4.32 | 5.55 | –
CCCCCCNS(=O)(=O)c1cc([N+](=O)[O-])c(N(CCC)CCC)c([N+](=O)[O-])c1 | 4.59 | – | – | – | – | 4.82 | –
COc1cc2cc(c1Cl)N(C)C(=O)C[C@H](OC(=O)C(C)C)[C@]1(C)O[C@@H]1[C@H](C)[C@@H]1C[C@@](O)(NC(=O)O1)[C@H](OC)/C=C/C=C(\C)C2 [ANSAMITOCIN P3] | – | – | 10.22 | – | 9.33 | – | –
CCCN(CCC)c1c([N+](=O)[O-])cc(S(=O)(=O)NC)cc1[N+](=O)[O-] | < 4.00 | < 20 | – | < 20 | – | 5.28 | –
CCCN(CCC)c1c([N+](=O)[O-])cc(S(=O)(=O)Nc2cccc(Cl)c2)cc1[N+](=O)[O-] | 5.26 | 57 | 4.74 | < 20 | 5.06 | 5.68 | –
CCCCN(CCCC)c1c([N+](=O)[O-])cc(S(=O)(=O)Nc2ccccc2)cc1[N+](=O)[O-] | 5.59 | 104 | 4.89 | < 20 | 4.92 | 6.92 | Dose [3]: 20 mg/kg; Activity (Mus musculus [4]): 0; Survival (Mus musculus [5]): 8 days; pIC50 [6]: 5.16
Cc1ccc(C(=O)Nc2ccc(S(=O)(=O)O)c3cc(S(=O)(=O)O)cc(S(=O)(=O)O)c23)cc1NC(=O)c1cccc(NC(=O)Nc2cccc(C(=O)Nc3cc(C(=O)Nc4ccc(S(=O)(=O)O)c5cc(S(=O)(=O)O)cc(S(=O)(=O)O)c45)ccc3C)c2)c1 [SURAMIN] | – | – | – | – | – | 6.68 | –
CCCNS(=O)(=O)c1cc([N+](=O)[O-])c(N(CCC)CCC)c([N+](=O)[O-])c1 | 4.27 | < 20 | – | – | – | 5.05 | –
CCCN(CCC)c1c([N+](=O)[O-])cc(S(=O)(=O)Nc2ccc(C)cc2)cc1[N+](=O)[O-] | 4.49 | < 20 | 4.68 | < 20 | 4.96 | 4.89 | –
CCCN(CCC)c1c([N+](=O)[O-])cc(S(=O)(=O)NC(C)C)cc1[N+](=O)[O-] | < 4.00 | – | – | – | – | 5.39 | –
CCCN(CCC)c1c([N+](=O)[O-])cc(S(=O)(=O)NC2CC2)cc1[N+](=O)[O-] | 4.37 | – | – | – | – | 5.47 | –
CCCN(CCC)c1c([N+](=O)[O-])cc(S(=O)(=O)N2CCOCC2)cc1[N+](=O)[O-] | < 4.00 | – | – | – | – | < 4.00 | –
CCCCCNS(=O)(=O)c1cc([N+](=O)[O-])c(N(CCC)CCC)c([N+](=O)[O-])c1 | 4.37 | – | – | – | – | 4.77 | –
CCCN(CCC)c1c([N+](=O)[O-])cc(S(=O)(=O)N(C)C)cc1[N+](=O)[O-] | < 4.00 | – | – | – | – | 5.24 | –
CCCN(CCC)c1c([N+](=O)[O-])cc(S(=O)(=O)Nc2cccc(C)c2)cc1[N+](=O)[O-] | 4.64 | < 20 | 4.60 | < 20 | 4.80 | 5.72 | –
CCCN(CCC)c1c([N+](=O)[O-])cc(S(=O)(=O)Nc2ccccn2)cc1[N+](=O)[O-] | 4.22 | – | – | – | 4.35 | 5.04 | –
CCCN(CCC)c1c([N+](=O)[O-])cc(S(=O)(=O)N(CCC)CCC)cc1[N+](=O)[O-] | 4.26 | – | – | – | – | 4.77 | –

SMILES | pIC50 (Leishmania donovani [1]) | inhibition (Leishmania donovani [2]) [%] | pIC50 (PC-3) | inhibition (Tubulin (Sus scrofa)) [%] | pIC50 (J774) | pIC50 (Trypanosoma brucei) | also measured
CCCN(CCC)c1c([N+](=O)[O-])cc(S(=O)(=O)Nc2ccc(OC)cc2)cc1[N+](=O)[O-] | 4.49 | < 20 | 4.51 | < 20 | 4.82 | 4.72 | Dose [3]: No signs of toxicity; Activity (Mus musculus [4]): 0
CCCN(CCC)c1c([N+](=O)[O-])cc(S(=O)(=O)Nc2ccccc2)cc1[N+](=O)[O-] | 5.30 | 89 | 4.51 | 14 | 4.55 | 6.39 | Dose [3]: 20 mg/kg; Survival (Mus musculus [7]): 8 days; Activity (Mus musculus [4]): 0; pIC50 [6]: 5.17
CCCN(CCC)c1c([N+](=O)[O-])cc(S(=O)(=O)Nc2cccc(OC)c2)cc1[N+](=O)[O-] | 5.09 | 39 | 4.44 | < 20 | 4.60 | 5.89 | –
CCCN(CCC)c1c([N+](=O)[O-])cc(S(=O)(=O)N(C)c2ccccc2)cc1[N+](=O)[O-] | 4.68 | < 20 | < 4.00 | – | 4.96 | 6.00 | –
CCCCNS(=O)(=O)c1cc([N+](=O)[O-])c(N(CCC)CCC)c([N+](=O)[O-])c1 | 4.30 | – | – | < 20 | – | 4.92 | –
CCCN(CCC)c1c([N+](=O)[O-])cc(S(=O)(=O)N2CCCC2)cc1[N+](=O)[O-] | 4.33 | – | – | – | – | 5.19 | –
CCCN(CCC)c1c([N+](=O)[O-])cc(S(=O)(=O)NC2CCCC2)cc1[N+](=O)[O-] | 4.30 | – | – | – | – | 4.96 | inhibition [8]: < 20%; Dose [3]: No signs of toxicity; Activity (Mus musculus [4]): 0
CCCN(CCC)c1c([N+](=O)[O-])cc(S(=O)(=O)N(CC)CC)cc1[N+](=O)[O-] | 4.57 | – | – | – | – | 5.08 | –
CCCCCCN(CCCCCC)S(=O)(=O)c1cc([N+](=O)[O-])c(N(CCC)CCC)c([N+](=O)[O-])c1 | < 4.00 | – | – | – | – | < 4.30 | –
CCCN(CCC)c1c([N+](=O)[O-])cc(S(=O)(=O)Nc2cc(Cl)cc(Cl)c2)cc1[N+](=O)[O-] | 5.43 | 102 | 4.96 | < 20 | 5.29 | 5.10 | pIC50 [6]: 5.24
CCCN(CCC)c1c([N+](=O)[O-])cc(S(=O)(=O)Nc2ccc(Cl)c(Cl)c2)cc1[N+](=O)[O-] | 5.30 | < 20 | 4.82 | < 20 | 5.14 | 5.10 | –
N=C(N)c1ccc(OCCCCCOc2ccc(C(=N)N)cc2)cc1 [PENTAMIDINE] | – | – | – | – | – | 7.89 | –
CCCN(CCC)c1c([N+](=O)[O-])cc(S(=O)(=O)N(c2ccccc2)c2ccccc2)cc1[N+](=O)[O-] | < 4.00 | – | < 4.00 | – | < 4.00 | 5.15 | –
CCCN(CCC)c1c([N+](=O)[O-])cc(S(N)(=O)=O)cc1[N+](=O)[O-] [ORYZALIN] | 4.19 | – | 4.25 | – | 4.36 | 4.92 | –
CCCN(CCC)c1c([N+](=O)[O-])cc(S(=O)(=O)Nc2ccc(Cl)cc2)cc1[N+](=O)[O-] | 4.89 | < 20 | 4.80 | < 20 | 5.00 | 4.89 | –
CCCCN(CCCC)S(=O)(=O)c1cc([N+](=O)[O-])c(N(CCC)CCC)c([N+](=O)[O-])c1 | 4.32 | – | – | – | – | 4.42 | –
CCCN(CCC)c1c([N+](=O)[O-])cc(S(=O)(=O)NCC)cc1[N+](=O)[O-] | < 4.00 | – | – | – | – | 5.27 | –

— ChEMBL document CHEMBL1149127, “Synthesis and antitubulin activity of N1- and N4-substituted 3,5-dinitro sulfanilamides against African trypanosomes and Leishmania” (J Med Chem, 2004)
